# Active and inactive are the calls of the source. The rule behind the calls is not given here.
# How the values were obtained:
# MDA-MB-231 [1] = assay: Induction of cell death in human MDA-MB-231 cells after 96 hrs by trypan blue exclusion assay; format: functional, cell-based
# How it was run: (§1)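 MDA-MB-231 breast cancer cells were exposed to the inhibitor for 96 hours across a dose series that included 10, 100 and 1000 nM. Viability was scored by trypan blue exclusion.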
# [2] = target: T1, Apoptosis regulator Bcl-2 (Homo sapiens, UniProt P10415); assay: Displacement of FAM-Bid BH3 peptide from human recombinant Bcl2 by FP-based binding assay
# T1 sequence (P10415 whole entry): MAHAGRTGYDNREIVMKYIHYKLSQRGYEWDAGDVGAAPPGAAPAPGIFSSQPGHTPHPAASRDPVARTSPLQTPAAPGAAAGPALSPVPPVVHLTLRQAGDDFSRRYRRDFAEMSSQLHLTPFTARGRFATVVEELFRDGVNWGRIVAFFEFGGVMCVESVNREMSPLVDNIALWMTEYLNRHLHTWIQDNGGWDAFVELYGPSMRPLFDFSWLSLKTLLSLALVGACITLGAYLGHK
# How it was run: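 Competitive fluorescence-polarization binding assay with recombinant human Bcl-2 and a fluorescently tagged Bid BH3 peptide as tracer. Ki values were derived from the competitive binding curves.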
# MDA-MB-231 [3] = assay: Induction of cell death in human MDA-MB-231 cells at 10 nM after 96 hrs by trypan blue exclusion assay; format: functional, cell-based; how it was run: as §1
# [4] = target: T2, Induced myeloid leukemia cell differentiation protein Mcl-1 (Homo sapiens, UniProt Q07820); assay: Displacement of biotinylated Bim BH3 peptide from recombinant His-tagged Mcl1 by ELISA assay
# T2 sequence (Q07820 whole entry): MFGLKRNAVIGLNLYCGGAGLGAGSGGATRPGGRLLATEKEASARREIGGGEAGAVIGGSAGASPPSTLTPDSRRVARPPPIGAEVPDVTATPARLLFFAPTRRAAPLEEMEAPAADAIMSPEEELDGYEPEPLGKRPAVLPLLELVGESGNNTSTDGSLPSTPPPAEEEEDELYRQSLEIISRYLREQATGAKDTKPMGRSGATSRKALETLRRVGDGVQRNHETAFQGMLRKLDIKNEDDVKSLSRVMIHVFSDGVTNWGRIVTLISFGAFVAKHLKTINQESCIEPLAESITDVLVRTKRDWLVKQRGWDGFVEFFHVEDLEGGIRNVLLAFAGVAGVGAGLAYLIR
# [5] = target: T1, Apoptosis regulator Bcl-2; assay: Displacement of biotinylated Bim BH3 peptide from recombinant His-tagged Bcl2 by ELISA assay
# [6] = target: T2, Induced myeloid leukemia cell differentiation protein Mcl-1; assay: Displacement of FAM-Bid BH3 peptide from human Mcl1 by FP-based binding assay
SMILES,Ki [2] [nM],IC50 [4] [nM],IC50 [5] [nM],Ki [6] [nM],Activity (MDA-MB-231 [1]),Activity (MDA-MB-231 [3])
CN(C)CC[C@H](CSc1ccccc1)Nc1ccc(S(=O)(=O)NC(=O)c2ccc(N3CCN(Cc4ccccc4-c4ccc(Cl)cc4)CC3)cc2)cc1[N+](=O)[O-],–,–,–,–,Dose-dependent effect,–
CN(CCCc1ccccc1)S(=O)(=O)c1cc(C(=O)N2CCc3ccc(S(=O)(=O)NCCc4ccccc4)cc3C2)c(O)c(O)c1O,110,39,330,150,Dose-dependent effect,Active
CC(C)c1cc(C(=O)N2CCc3ccc(S(=O)(=O)NCCc4ccccc4)cc3C2)c(O)c(O)c1O,590,–,6600,–,Dose-dependent effect,–

# More lines, main results first:
Ki [2] [nM],IC50 [4] [nM],IC50 [5] [nM],Ki [6] [nM],SMILES,Activity (MDA-MB-231 [1]),Activity (MDA-MB-231 [3])
31900,–,–,–,CC(C)c1cc(C(=O)Nc2ccccc2)c(O)c(O)c1O,Dose-dependent effect,–
3100,–,38200,–,CC(C)c1cc(C(=O)N2CCc3ccccc3C2)c(O)c(O)c1O,Dose-dependent effect,–

# — ChEMBL document CHEMBL1144472, “Pyrogallol-based molecules as potent inhibitors of the antiapoptotic Bcl-2 proteins” (J Med Chem, 2007)
